Experimental data as given in ChEMBL document CHEMBL4316610, “Synthesis and Biological Studies of (+)-Liquiditerpenoic Acid A (Abietopinoic Acid) and Representative Analogues: SAR Studies” (J Nat Prod, 2019).
Calls of active or inactive are those of the source. No cut-off for these calls is given here.

Assays:
A549 [1] = assay: Antiproliferative activity against human A549 cells after 48 hrs by SRB assay; type: functional; conditions: A549, 48 h
WiDr [2] = assay: Antiproliferative activity against human WiDr cells after 48 hrs by SRB assay; type: functional
SW1573 [3] = assay: Antiproliferative activity against human SW1573 cells after 48 hrs by SRB assay; type: functional; conditions: SW1573, 48 h
HeLa [4] = assay: Antiproliferative activity against human HeLa cells after 48 hrs by SRB assay; type: functional
HBL-100 [5] = assay: Antiproliferative activity against human HBL100 cells after 48 hrs by SRB assay; type: functional; conditions: HBL-100, 48 h
T47D [6] = assay: Antiproliferative activity against human T47D cells after 48 hrs by SRB assay; type: functional
[7] = Selectivity index, ratio of CC50 for mouse J774 cells to IC50 for Leishmania infantum MCAN/ES/96/BCN150 promastigotes; type: toxicity; conditions: read-out: Ratio CC50/IC50
Leishmania amazonensis = assay: Antileishmanial activity against Leishmania amazonensis MHOM/Br/79/Mari promastigotes after 48 hrs by resazurin dye-based fluorometric analysis; type: functional, organism-based
In short: (§1)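 The IC50 is taken as the compound concentration giving a 50% reduction in parasites, reported with SD.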

[8] = biological target: T1, GABA-A receptor; alpha-1/beta-2/gamma-2 (Homo sapiens) (UniProt P14867+P47870+P18507); assay: Modulation of recombinant wild type GABAA receptor alpha1beta2gamma2S (unknown origin) expressed in Xenopus laevis oocytes assessed as increase in GABA-evoked chloride current at 10 uM at -70 mV holding potential by two-microelectrode voltage clamp assay relative to control; type: cell-based
In short: (§2)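 Two-microelectrode voltage clamp at -70 mV on Xenopus laevis oocytes expressing α1β2γ2S GABA-A receptors. GABA EC5 (4-5 μM), set individually for each oocyte, applied for 20 s alone, then co-applied with compound at 10 or 100 μM. Potentiation of GABA-evoked current is reported. Dehydroabietic acid served as positive control. Mean ± SEM from at least three oocytes and two oocyte batches.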

Leishmania guyanensis = assay: Antileishmanial activity against Leishmania guyanensis 141/93 promastigotes after 48 hrs by resazurin dye-based fluorometric analysis; type: functional, organism-based; in short: as §1
[9] = Cytotoxicity against mouse J774 cells assessed as reduction in cell viability after 48 hrs by resazurin dye-based fluorometric analysis
In short: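 The CC50 is taken as the concentration giving a 50% reduction in cell viability of treated cultures compared with untreated cells.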

Leishmania infantum = assay: Antileishmanial activity against Leishmania infantum MCAN/ES/96/BCN150 promastigotes after 48 hrs by resazurin dye-based fluorometric analysis; type: functional, organism-based; in short: as §1
[10] = Selectivity index, ratio of CC50 for mouse J774 cells to IC50 for Leishmania amazonensis MHOM/Br/79/Mari promastigotes; type: toxicity; conditions: read-out: Ratio CC50/IC50
[11] = Selectivity index, ratio of CC50 for mouse J774 cells to IC50 for Leishmania guyanensis 141/93 promastigotes; type: toxicity; conditions: read-out: Ratio CC50/IC50
[12] = Selectivity index, ratio of CC50 for mouse J774 cells to IC50 for Leishmania donovani MHOM/IN/80/DD8 promastigotes; type: toxicity; conditions: read-out: Ratio CC50/IC50
Leishmania donovani = assay: Antileishmanial activity against Leishmania donovani MHOM/IN/80/DD8 promastigotes after 48 hrs by resazurin dye-based fluorometric analysis; type: functional, organism-based; in short: as §1
[13] = biological target: T1, GABA-A receptor; alpha-1/beta-2/gamma-2 (Homo sapiens); assay: Modulation of recombinant wild type GABAA receptor alpha1beta2gamma2S (unknown origin) expressed in Xenopus laevis oocytes assessed as increase in GABA-evoked chloride current at 100 uM at -70 mV holding potential by two-microelectrode voltage clamp assay relative to control; type: cell-based; in short: as §2
KOPN-8 [14] = assay: Induction of apoptosis in human KOPN8 cells assessed as late apoptotic cells at 20 uM after 32 hrs by Annexin V-FITC/propidium iodide staining-based flow cytometric analysis relative to control; type: functional
NALM-6 [15] = assay: Cell cycle arrest in human NALM6 cells assessed as accumulation at G2/M phase at 10 uM after 24 hrs by propidium iodide staining-based flow cytometric analysis; type: functional
In short: (§3)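 Phosphatidylserine exposure read by Annexin V-FITC/propidium iodide flow cytometry; DNA content by PI staining for cell-cycle distribution.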

SUP-B15 = assay: Antiproliferative activity against human SUP-B15 cells after 72 hrs by CellTiter-Glo luminescent cell viability assay; type: functional, cell-based; conditions: SUP-B15, 72 h
NALM-6 [16] = assay: Antiproliferative activity against human NALM6 cells after 72 hrs by CellTiter-Glo luminescent cell viability assay; type: functional, cell-based; conditions: NALM-6, 72 h
KOPN-8 [17] = assay: Antiproliferative activity against human KOPN8 cells after 72 hrs by CellTiter-Glo luminescent cell viability assay; type: functional, cell-based; conditions: KOPN-8, 72 h
[18] = Antiproliferative activity against mouse leukemia cells overexpressing BCR/ABL after 72 hrs by CellTiter-Glo luminescent cell viability assay; type: functional, cell-based
BJ = assay: Antiproliferative activity against human BJ cells after 72 hrs by CellTiter-Glo luminescent cell viability assay; type: ADME, cell-based
NALM-6 [19] = assay: Induction of apoptosis in human NALM6 cells at 10 uM after 24 hrs by Annexin V-FITC/propidium iodide staining-based flow cytometric analysis; type: functional, cell-based; in short: as §3
UoC-B1 = assay: Antiproliferative activity against human UOCB1 cells after 72 hrs by CellTiter-Glo luminescent cell viability assay; type: functional, cell-based; conditions: UoC-B1, 72 h
NALM-6 [20] = assay: Cell cycle arrest in human NALM6 cells assessed as accumulation at G0/G1 phase at 10 uM after 24 hrs by propidium iodide staining-based flow cytometric analysis; type: functional; in short: as §3
A549 [21] = assay: Antiproliferative activity against human A549 cells; type: functional
HeLa [22] = assay: Antiproliferative activity against human HeLa cells; type: functional
WiDr [23] = assay: Antiproliferative activity against human WiDr cells; type: functional
HBL-100 [24] = assay: Antiproliferative activity against human HBL100 cells; type: functional
SW1573 [25] = assay: Antiproliferative activity against human SW1573 cells; type: functional
T47D [26] = assay: Antiproliferative activity against human T47D cells; type: functional
[27] = Leishmania amazonensis, MHOM/Br/79/Mari, 48 h, read-out: IC50
[28] = Leishmania guyanensis, 141/93, 48 h, read-out: IC50
[29] = Leishmania infantum, MCAN/ES/96/BCN150, 48 h, read-out: IC50
[30] = Leishmania donovani, MHOM/IN/80/DD8, 48 h, read-out: IC50
[31] = Leishmania donovani, MHOM/IN/80/DD8, 48 h, read-out: log(1/IC50) (converted)

Work on `COc1cc([C@@H]2c3cc4c(cc3[C@@H](O[C@@H]3O[C@@H]5CO[C@@H](C)O[C@H]5[C@H](O)[C@H]3O)[C@H]3COC(=O)[C@H]23)OCO4)cc(OC)c1O` [ETOPOSIDE] yielded a GI50 (A549 [1]) of 1.5 µM, a GI50 (WiDr [2]) of 23 µM and a GI50 (SW1573 [3]) of 15 µM. It also gave a GI50 (HeLa [4]) of 3.3 µM, a GI50 (HBL-100 [5]) of 1.4 µM and a GI50 (T47D [6]) of 22 µM.

`CC(C)c1cc2c(cc1O)[C@@]1(C)CCC[C@@](C)(CO)[C@@H]1CC2` [18-HYDROXYFERRUGINOL] gave a selectivity ratio [7] of 33.4, an IC50 (Leishmania amazonensis; [27]) of 7.7 µM and an Activity [8] of 29.3%. It also gave an IC50 (Leishmania guyanensis; [28]) of 12.5 µM, a CC50 at 48 h [9] of 23.4 µM and an IC50 (Leishmania infantum; [29]) of 0.7 µM. The selectivity ratio [10] was 3, the selectivity ratio [11] was 1.9 and the selectivity ratio [12] was 1.7. For the same compound, the IC50 (Leishmania donovani; [30]) was 13.9 µM, the IC50 (Leishmania donovani; [31]) was 13.9 µM and the Activity [13] was 154%.

Compound `COC(=O)[C@]1(C)CCC[C@]2(C)c3cc(O)c(C(C)C)cc3C(=O)C[C@@H]12` has an Activity [8] of 37.4%, a CC50 at 48 h [9] of 154 µM and an Activity [13] of 242%.

With `CC(C)c1cc2c(cc1O)[C@@]1(C)CCC[C@@](C)(C(=O)O)[C@@H]1CC2=O` the IC50 (Leishmania amazonensis) was “Not Active”, the Activity [8] was -2% and the IC50 (Leishmania guyanensis) was “Not Active”. The CC50 at 48 h [9] was 219 µM, the IC50 (Leishmania infantum) was “Not Active” and the IC50 (Leishmania donovani) was “Not Active”. The Activity [13] was -21.1%.

`COC(=O)[C@]1(C)CCC[C@]2(C)c3cc(OC(C)=O)c(C(C)C)cc3CC[C@@H]12` showed an Activity (KOPN-8 [14]) greater than 85%, a GI50 (A549 [1]) of 11 µM and a GI50 (WiDr [2]) of 16 µM. For the same compound, the selectivity ratio [7] was 20.4, the GI50 (SW1573 [3]) was 12 µM and the Activity (NALM-6 [15]) was “Active”. The EC50 (SUP-B15) was 20.2 µM, the EC50 (NALM-6 [16]) was 8.8 µM and the IC50 (Leishmania amazonensis; [27]) was 3.2 µM. For the same compound, the GI50 (HeLa [4]) was 4.4 µM, the EC50 (KOPN-8 [17]) was 21 µM and the Activity [8] was 5.1%. For the same compound, the IC50 (Leishmania guyanensis; [28]) was 5.5 µM, the GI50 (HBL-100 [5]) was 15 µM and the EC50 [18] was 14.3 µM. The EC50 (BJ) was “Non-Toxic”, the CC50 at 48 h [9] was 26.5 µM and the IC50 (Leishmania infantum; [29]) was 1.3 µM. The selectivity ratio [10] was 8.2, the selectivity ratio [11] was 4.8 and the GI50 (T47D [6]) was 14 µM. For the same compound, the Activity (NALM-6 [19]) was “inactive”, the EC50 (UoC-B1) was greater than 40 µM and the selectivity ratio [12] was 3.3. The Activity (NALM-6 [20]) was “Active”, the IC50 (Leishmania donovani; [30]) was 8.1 µM and the IC50 (Leishmania donovani; [31]) was 8.12 µM. For the same compound, the Activity [13] was 26.3%.

Compound `COC(=O)[C@]1(C)CCC[C@]2(C)c3ccc(C(C)C)cc3CC[C@@H]12` [METHYL DEHYDROABIETATE] has a GI50 (A549 [21]) of 15 µM, a GI50 (HeLa [22]) of 15 µM and a GI50 (WiDr [23]) of 10 µM. The GI50 (HBL-100 [24]) was 19 µM, the GI50 (SW1573 [25]) was 22 µM and the GI50 (T47D [26]) was 16 µM.

Work on `CCCCCCCCCCCCCCCCOP(=O)([O-])OCC[N+](C)(C)C` [MILTEFOSINE] yielded a selectivity ratio [7] of 40.1, a selectivity ratio [10] of 2.9 and a selectivity ratio [11] of 7.5. The selectivity ratio [12] was 909.

Compound `CC(C)c1cc2c(cc1O)[C@@]1(C)CCC[C@@](C)(CO)[C@@H]1CC2=O` has a selectivity ratio [7] of 1.5, an IC50 (Leishmania amazonensis; [27]) of 10.2 µM and an Activity [8] of 4.5%. For the same compound, the IC50 (Leishmania guyanensis; [28]) was 16.5 µM, the CC50 at 48 h [9] was 14.4 µM and the IC50 (Leishmania infantum; [29]) was 9.7 µM. It also gave a selectivity ratio [10] of 1.4, a selectivity ratio [11] of 0.9 and a selectivity ratio [12] of 0.7. The IC50 (Leishmania donovani; [30]) was 19.7 µM, the IC50 (Leishmania donovani; [31]) was 19.7 µM and the Activity [13] was -30.3%.

`CN[C@@H]1C[C@H]2O[C@@](C)([C@@H]1OC)n1c3ccccc3c3c4c(c5c6ccccc6n2c5c31)C(=O)NC4` [STAUROSPORINE] gave an EC50 (NALM-6 [16]) of 1.4 µM and an EC50 [18] of 0.35 µM.

With `COC(=O)[C@]1(C)CCC[C@]2(C)c3cc(O)c(C(C)C)cc3CC[C@@H]12` the GI50 (A549 [1]) was 9.4 µM, the GI50 (WiDr [2]) was 23 µM and the selectivity ratio [7] was 6.8. The GI50 (SW1573 [3]) was 11 µM, the IC50 (Leishmania amazonensis; [27]) was 3.9 µM and the GI50 (HeLa [4]) was 5.8 µM. The Activity [8] was 23.7%, the IC50 (Leishmania guyanensis; [28]) was 5.9 µM and the GI50 (HBL-100 [5]) was 9.7 µM. The CC50 at 48 h [9] was 34.2 µM, the IC50 (Leishmania infantum; [29]) was 5 µM and the selectivity ratio [10] was 8.7. For the same compound, the selectivity ratio [11] was 5.8, the GI50 (T47D [6]) was 19 µM and the selectivity ratio [12] was 3.7. For the same compound, the IC50 (Leishmania donovani; [30]) was 9.21 µM, the IC50 (Leishmania donovani; [31]) was 9.21 µM and the Activity [13] was 378%.

With `CC(C)c1cc2c(cc1O)[C@@]1(C)CCC[C@@](C)(C(=O)O)[C@@H]1CC2` the selectivity ratio [7] was 2, the IC50 (Leishmania amazonensis; [27]) was 54.1 µM and the Activity [8] was 8.9%. For the same compound, the IC50 (Leishmania guyanensis; [28]) was 71.4 µM, the CC50 at 48 h [9] was 85.8 µM and the IC50 (Leishmania infantum; [29]) was 43.6 µM. It also gave a selectivity ratio [10] of 1.6, a selectivity ratio [11] of 1.2 and a selectivity ratio [12] of 1.5. For the same compound, the IC50 (Leishmania donovani; [30]) was 58.1 µM, the IC50 (Leishmania donovani; [31]) was 58.1 µM and the Activity [13] was 12.1%.
